Results: ChEMBL document CHEMBL1129729, “Orally active fibrinogen receptor antagonists. 2. Amidoximes as prodrugs of amidines” (J Med Chem, 1996)

Assays:
Homo sapiens [1] = species: Homo sapiens; assay: Inhibition of platelet aggregation of human platelet rich plasma(h-PRP) induced by adenosine 5-diphosphate (ADP).(oral activity in mice); type: functional; details: read-out: ID50 (the source's name)
In short: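 Mice got about 100 mg/kg orally, suspended in 10% gelatin (particle <1 µm); one mouse was killed at 1 h and one at 3 h for plasma. Serial dilutions of plasma (100 µL) were mixed with 300 µL human PRP and aggregated with 10 µM ADP (final). Dose divided by the IC50 dilution factor gave ID50; 1 h and 3 h values pooled, mean ± SEM.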

[2] = molecular target: Integrin alpha-IIb/beta-3 (Homo sapiens, UniProt P05106+P08514); assay: Inhibition of FG binding to alpha IIb beta-3 integrin; type: protein-complex assay
Chain of Integrin alpha-IIb/beta-3 (P05106 27-788 limits assumed): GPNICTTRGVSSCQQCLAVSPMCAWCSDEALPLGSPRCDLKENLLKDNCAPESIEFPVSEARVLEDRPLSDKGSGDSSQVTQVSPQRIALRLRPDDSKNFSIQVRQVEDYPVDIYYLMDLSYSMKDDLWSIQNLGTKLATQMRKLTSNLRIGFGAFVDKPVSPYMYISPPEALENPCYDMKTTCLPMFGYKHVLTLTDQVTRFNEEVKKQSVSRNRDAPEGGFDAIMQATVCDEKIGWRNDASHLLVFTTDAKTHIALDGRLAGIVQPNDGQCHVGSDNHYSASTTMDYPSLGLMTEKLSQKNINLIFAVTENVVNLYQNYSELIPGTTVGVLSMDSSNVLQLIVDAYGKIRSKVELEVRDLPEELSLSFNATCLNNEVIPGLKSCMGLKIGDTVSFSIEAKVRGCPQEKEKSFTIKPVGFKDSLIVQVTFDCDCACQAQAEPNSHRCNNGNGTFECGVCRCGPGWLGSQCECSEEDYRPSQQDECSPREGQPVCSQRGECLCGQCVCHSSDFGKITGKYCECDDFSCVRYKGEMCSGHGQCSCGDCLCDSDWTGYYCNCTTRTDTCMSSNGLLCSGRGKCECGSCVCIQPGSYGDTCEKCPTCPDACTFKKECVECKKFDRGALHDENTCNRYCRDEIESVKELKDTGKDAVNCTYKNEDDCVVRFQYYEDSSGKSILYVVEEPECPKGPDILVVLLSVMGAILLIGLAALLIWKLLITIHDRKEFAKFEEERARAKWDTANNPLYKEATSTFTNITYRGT
Chain of Integrin alpha-IIb/beta-3 (P08514 32-887 limits assumed): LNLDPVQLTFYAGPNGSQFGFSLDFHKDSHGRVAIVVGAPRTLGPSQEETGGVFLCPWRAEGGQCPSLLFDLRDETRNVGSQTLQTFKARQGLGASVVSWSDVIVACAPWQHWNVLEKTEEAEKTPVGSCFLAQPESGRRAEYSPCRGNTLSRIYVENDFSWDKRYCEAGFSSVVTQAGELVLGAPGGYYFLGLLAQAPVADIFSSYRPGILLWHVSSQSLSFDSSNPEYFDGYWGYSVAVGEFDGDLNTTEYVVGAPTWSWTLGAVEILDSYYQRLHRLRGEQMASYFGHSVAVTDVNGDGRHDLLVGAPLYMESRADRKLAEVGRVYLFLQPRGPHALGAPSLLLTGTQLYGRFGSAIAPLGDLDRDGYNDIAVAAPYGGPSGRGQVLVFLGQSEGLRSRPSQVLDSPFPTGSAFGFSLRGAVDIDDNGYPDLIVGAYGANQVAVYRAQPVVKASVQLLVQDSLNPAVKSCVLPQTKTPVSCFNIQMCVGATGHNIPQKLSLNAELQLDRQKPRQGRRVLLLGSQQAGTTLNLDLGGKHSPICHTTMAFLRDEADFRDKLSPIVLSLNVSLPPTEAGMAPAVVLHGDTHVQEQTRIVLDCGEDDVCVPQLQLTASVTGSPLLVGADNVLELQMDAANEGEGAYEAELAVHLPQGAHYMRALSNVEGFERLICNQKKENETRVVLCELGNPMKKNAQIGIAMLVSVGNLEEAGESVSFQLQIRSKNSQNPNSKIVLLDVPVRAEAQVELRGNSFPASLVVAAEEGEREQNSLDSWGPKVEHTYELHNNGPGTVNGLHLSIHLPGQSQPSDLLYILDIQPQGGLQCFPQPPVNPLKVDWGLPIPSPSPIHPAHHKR
Chain of Integrin alpha-IIb/beta-3 (P08514 891-1039 limits assumed): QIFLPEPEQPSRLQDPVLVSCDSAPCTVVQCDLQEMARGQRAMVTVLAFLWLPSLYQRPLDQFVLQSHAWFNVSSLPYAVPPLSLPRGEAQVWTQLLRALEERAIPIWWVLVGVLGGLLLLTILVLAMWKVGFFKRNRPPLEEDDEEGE
In short: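 Binding of fibrinogen to immobilized purified GP IIb-IIIa (αIIbβ3). IC50 was calculated by log-linear regression and is the mean of at least two independent experiments.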

Homo sapiens [3] = species: Homo sapiens; assay: Inhibition of platelet aggregation in human platelet rich plasma(h-PRP) induced by adenosine 5-diphosphate (ADP); type: functional
In short: (§1)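 ADP-induced aggregation of human platelet-rich plasma, measured in vitro. Plasma came from at least two donors. IC50 was read from the inhibition of aggregation.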

Homo sapiens [4] = species: Homo sapiens; assay: Compound was tested for inhibition of platelet aggregation of human platelet rich plasma(h-PRP) induced by adenosine 5-diphosphate (ADP); type: functional; in short: as §1

| SMILES | ED50 (Homo sapiens [1]) [mg/kg] | IC50 [2] [nM] | IC50 (Homo sapiens [3]) [nM] | IC50 (Homo sapiens [4]) [nM] |
| --- | --- | --- | --- | --- |
| CCOC(=O)NC(=N)c1ccc(C(=O)N[C@@H](Cc2ccc(OC(C)=O)cc2)C(=O)N2CCC(OCC(=O)OC(C)C)CC2)cc1 | 0.9 | > 10000 | > 100000 |  |
| CC(C)OC(=O)COc1ccc(C(=O)CN(C)C(=O)c2ccc(C(=N)N)cc2)cc1OCC(=O)OC(C)C | 11 | 900 | 345 |  |
| CCOC(=O)NC(=N)c1ccc(C(=O)N[C@@H](Cc2ccc(O)cc2)C(=O)N2CCC(OCC(=O)O)CC2)cc1 | 10.7 | 90 | 1950 |  |
| CC(C)OC(=O)OC(C)OC(=O)COC1CCN(C(=O)[C@H](C)NC(=O)c2ccc(C(=N)NO)cc2)CC1 (stereo not given in full) | 0.34 | > 10000 | > 60000 |  |
| CCOC(=O)COC1CCN(C(=O)[C@H](Cc2ccc(O)cc2)NC(=O)c2ccc(C(N)=NC(=O)OCC)cc2)CC1 | 1.4 | > 8000 | 39800 |  |
| CCCCOC(=O)NC(=N)c1ccc(C(=O)N[C@@H](C)C(=O)N2CCC(OCC(=O)OCC)CC2)cc1 | 0.3 | > 10000 | > 100000 |  |
| CCOC(=O)NC(=N)c1ccc(C(=O)N(C)CC(=O)c2ccc(OCC(=O)OC(C)C)c(OCC(=O)OC(C)C)c2)cc1 | 1.4 | > 10000 | > 100000 |  |
| CCOC(=O)COC1CCN(C(=O)[C@H](Cc2ccc(O)cc2)NC(=O)c2ccc(C(=N)N)cc2)CC1 | 6.9 | 51 | 63 |  |
| COC(=O)COc1ccc(C(=O)CN(C)C(=O)c2ccc(C(=N)NO)cc2)cc1OCC(=O)OC | 0.7 | > 10000 | > 100000 |  |
| C[C@H](NC(=O)c1ccc(C(=N)NO)cc1)C(=O)N1CCC(OCC(=O)O)CC1 | 5.1 | 594 | 13800 |  |
| CN(CC(=O)c1ccc(OCC(=O)O)c(OCC(=O)O)c1)C(=O)c1ccc(C(=N)N)cc1 | 11.2 | 0.4 | 51 |  |
| CCOC(=O)COC1CCN(C(=O)[C@H](C)NC(=O)c2ccc(C(=N)N)cc2)CC1 | 1.8 | 163 | 500 |  |
| CCOC(=O)COC1CCN(C(=O)[C@H](Cc2ccc(O)cc2)NC(=O)c2ccc(C(=N)NO)cc2)CC1 | 2.6 | > 10000 | > 100000 |  |
| N=C(N)c1ccc(C(=O)N[C@@H](Cc2ccc(O)cc2)C(=O)N2CCC(OCC(=O)O)CC2)cc1 [LAMIFIBAN] | 8.5 | 1.4 |  | 33 |
| C[C@H](NC(=O)c1ccc(C(=N)N)cc1)C(=O)N1CCC(OCC(=O)O)CC1 [RO-44-3888] | 5.2 | 1.9 | 38 |  |
